From PubChem BioAssay
A selection: hits, their analogues and other compounds. The true share with any hit is near 2%.
LMP1 NFkB inh: inhibitors of Epstein-Barr LMP1-induced NF-kappaB reporter; hit rate 0.69% among 350,000; inhibition, % at 12.5 µM; AID 504558; LMP1-induced NF-kappaB luciferase reporter cells, luminescence; in the data active means inhibition above about 41%;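 further: 0% = neutral control wells and 100% = reference inhibitor control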
TROY signal inh: blocks TROY-dependent signaling in reporter cells | Q293 LMP1-TROYcd NF-kB luciferase reporter, 4 h | inhibition, % at 10 µM | hit rate 0.98% among 360,000;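 active means compounds whose plate-normalised and pattern-corrected inhibition of the luciferase reporter signal at the single screening dose is 50% or more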
NR2E3 ag-1: agonists of human NR2E3 nuclear receptor | AID 602229 | inhibition of corepressor binding, % at 3.98 µM | CHO-S Gal4-NCOR/VP16-NR2E3 two-hybrid, luciferase | Q9Y5X4 | hit rate 0.35% among 360,000;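 active means inhibition above the mean of all tested compounds plus 3 SD, cut at about 70% in these data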;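 further: 0% = DMSO with NR2E3 transfected cells and 100% = cells lacking NR2E3 construct; higher means lower luciferase signal from less NR2E3 corepressor binding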
Target sequence (Q9Y5X4 whole entry, looked up, the tested form may be a part): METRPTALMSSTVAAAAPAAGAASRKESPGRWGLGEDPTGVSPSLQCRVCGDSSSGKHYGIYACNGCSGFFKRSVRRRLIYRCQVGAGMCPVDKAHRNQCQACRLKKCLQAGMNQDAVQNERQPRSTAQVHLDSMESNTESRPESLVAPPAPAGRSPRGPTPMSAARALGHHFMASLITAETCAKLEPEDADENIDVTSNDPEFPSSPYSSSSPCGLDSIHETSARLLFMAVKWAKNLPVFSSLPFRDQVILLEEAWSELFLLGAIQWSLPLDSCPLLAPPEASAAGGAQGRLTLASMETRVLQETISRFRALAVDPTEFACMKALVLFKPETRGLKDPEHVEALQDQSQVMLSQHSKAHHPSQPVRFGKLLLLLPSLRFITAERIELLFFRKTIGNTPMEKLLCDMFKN
HIF activator: HIF pathway transcriptional activation; hit rate 0.32% among 300,000; activation, % at 7.5 µM (by protocol); U2OS HRE-luciferase reporter, luminescence; normalized: DMSO 0%, desferrioxamine 100%;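 active means mean activation of at least 10% of the iron chelator positive control signal, with at least half of replicates also reaching 10%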
NR2E3 ag-2: activates human photoreceptor nuclear receptor NR2E3 | Q9Y5X4 | GST-NR2E3/biotin-RetCOR TR-FRET, 1536-well | hit rate 0.12% among 320,000 | AID 2300 | inhibition of corepressor binding, % at 4.78 µM;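 active means percent inhibition above the cutoff of mean plus 3 SD of all tested compounds, set per screening campaign, cut at about 20% in these data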;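 further: 0% = DMSO wells and 100% = biotin wells as full block of FRET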
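System: GST-tagged NR2E3 plus biotinylated RetCOR corepressor; Buffer or medium: pH 7.5 Tris-based buffer; Probe or stimulus: RetCOR corepressor, biotinylated, 7 nM; Doses: compound at 4.8 µM, single dose; Schedule: 5 h incubation at 4 °C; Technique: time-resolved FRET; Evaluation: percent inhibition of TR-FRET ratio; Replication: one well per compound, singlicate testing.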
NR2E3 ag confirm: NR2E3 (human) agonism, confirmation; shares compounds with NR2E3 ag-2; cell-free NR2E3 corepressor release, TR-FRET, 5 h; activation (reported as inhibition), % at 3.98 µM; hit rate 39% among 360; in the data active means activation above about 20%
PPARg-NCOR2 ctr: PPARg-NCOR2 interaction agonism, NR2E3 counter-screen; hit rate 45% among 360; AID 504787; TR-FRET PPARg-NCOR2 coregulator interaction, biochemical; shares compounds with NR2E3 ag-2; inhibition, % at 3.98 µM; in the data active means inhibition above about 20%;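 further: 0% = DMSO vehicle and 100% = wells without protein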
The depositor's hits bear a star; / = no result shown.

SMILES	LMP1 NFkB inh	TROY signal inh	NR2E3 ag-1	HIF activator	NR2E3 ag-2	NR2E3 ag confirm	PPARg-NCOR2 ctr
C[C@@H]1CN([C@H](C)CO)C(=O)CCCn2cc(nn2)CO[C@H]1CN(C)C(=O)c1ccccc1	/	10	4	/	/	/	/
CSc1nc2nc(C)c(C/C=C/c3ccccc3)c(=O)n2[nH]1	-6	17	-32	0	2	/	/
O=C(Cc1cccc(NC(=O)C2CCCN(C(=O)CCc3ccccc3)C2)c1)Nc1ccc(C(=O)N2CCOCC2)cc1 (stereo not drawn)	-4	1	-14	/	/	/	/
Nc1nc(C(=O)N2CCOCC2)nn1S(=O)(=O)c1ccc(Cl)cc1	-10	3	-8	1	3	/	/
O=C1C(=O)N(Cc2cccnc2)C(c2cccc(F)c2)/C1=C(/O)c1ccc2c(c1)OCO2 (stereo not drawn)	-9	-46	-7	0	24*	26*	28*
O=C1C=C(O)C(n2cncn2)C(c2ccc3c(c2)OCO3)C1 (stereo not drawn)	-2	-2	-15	0	24*	-8	-2
N#Cc1c(-c2ccco2)nc(SCc2ccc(F)cc2)[nH]c1=O	-4	21	27	0	40*	10	59*
Nc1nc2ncc(C(=O)c3cc(Cl)cc(Cl)c3O)cc2s1	1	-7	-33	0	0	/	/
Cc1ccc(CCNC(=O)c2ccc(NC3=NC4CS(=O)(=O)CC4S3)cc2)cc1 (stereo not drawn)	-5	-3	8	0	-1	/	/
N#CC(c1ccc(F)cc1)c1ccc(C(=O)c2ccc(F)cc2)cc1 (stereo not drawn)	8	3	27	0	2	/	/
COc1cccc(C2C(C(=O)c3cc4ccccc4o3)=C(O)C(=O)N2c2cc(C)on2)c1OC (stereo not drawn)	-6	-38	0	0	24*	25*	18
CC1=CC(=O)Nc2ncccc2O1	10	-11	-12	/	/	/	/
C[C@@H]1CN([C@H](C)CO)C(=O)CCCn2cc(nn2)CO[C@H]1CN(C)S(=O)(=O)c1ccc(F)cc1	/	-2	29	/	/	/	/
CC(=O)NCCNc1nc2cc(-c3cscc3C)sc2c(=O)n1C	/	-11	-8	/	/	/	/
O=C(CCN1CCOCC1)NC1CCCN(Cc2ccccc2F)C1 (stereo not drawn)	-3	-12	10	0	0	/	/
CCCCC1=CC2=C(c3ccco3)C(=O)C(C)(OC(=O)c3ccc(OC)cc3)C(=O)C2=CN1C1CCCC1 (stereo not drawn)	/	/	/	0	47*	8	13
CCC(=O)/C=C1/Sc2ccccc2N1CC	-6	-7	13	0	-1	/	/
CCN(CC)S(=O)(=O)c1cc(C(=O)OCC(=O)Nc2cccc(S(=O)(=O)N(C)C)c2)ccc1F	-1	28	1	-9	22*	-6	-6
O=C(C1=C(O)C(=O)N(Cc2ccco2)C1c1cccnc1)c1cc2ccccc2o1 (stereo not drawn)	-13	-64	-19	0	38*	43*	42*
O=C(NC1CCOCC1)C1CCC(=O)N(CCc2cccc(F)c2)C1 (stereo not drawn)	0	-17	-36	0	1	/	/
O=C(C1=C(O)C(=O)N(CCCn2ccnc2)C1c1cccc(Br)c1)c1ccco1 (stereo not drawn)	-6	-7	3	1	34*	0	0
CC(=O)Nc1ccc(NC(=O)COC(=O)C2(c3ccc(Cl)cc3)CCCC2)cc1	1	22	-25	0	0	/	/
O=C(CN1CCN(c2nc(-c3ccccc3)cs2)CC1)NNC(=O)c1ccc(Br)cc1	-4	3	-9	0	1	/	/
CCc1noc(C)c1C(=O)N1CCN(S(=O)(=O)c2ccc(Br)cc2)CC1	-4	11	4	1	-1	/	/
COc1ccccc1CNc1nc(NC(C)C)nc2ccsc12	/	26	0	/	/	/	/
SMILES	LMP1 NFkB inh	TROY signal inh	NR2E3 ag-1	HIF activator	NR2E3 ag-2	NR2E3 ag confirm	PPARg-NCOR2 ctr
CCOc1ccc(NC(=O)NC2CCS(=O)(=O)C2)cc1 (stereo not drawn)	-5	-2	-18	-8	4	/	/
Cc1c(N2C(=O)c3ccc4c5c(ccc(c35)C2=O)CC4)c(=O)n(-c2ccccc2)n1C	-1	-4	-7	0	21*	26*	14
S=c1nc(Cc2ccccc2)[nH]c2ccccc12	3	10	-7	2	23*	-4	8
O=c1oc2cc(O)c(Cl)cc2c2ccccc12	9	-4	-11	0	52*	46*	48*
Cc1ccc(C2C(C(=O)c3cc4ccccc4o3)=C(O)C(=O)N2CCN2CCOCC2)cc1 (stereo not drawn)	2	-17	-4	0	20*	25*	25*
CCCN(CCC)C(=O)CC(c1ccc(F)cc1)c1ccco1 (stereo not drawn)	0	15	-4	-1	1	/	/
CCOc1ccccc1NC(=O)CSc1nc(N)c(C#N)cc1C#N	8	-8	0	0	43*	33*	54*
COc1cccc2cc(C(=O)C3=C(O)C(=O)N(Cc4ccco4)C3c3cccnc3)oc12 (stereo not drawn)	4	-21	-23	-4	28*	20*	24*
O=C(COC(=O)c1ccccc1O)Nc1cccc2ccccc12	-4	-10	36	/	4	/	/
CC(=O)NC(CSc1cc(C)nc2ccc(Br)cc12)C(=O)O (stereo not drawn)	-3	5	-22	0	25*	11	67*
CCCCn1c(N)c(N(CC)C(=O)C2COc3ccccc3O2)c(=O)[nH]c1=O (stereo not drawn)	9	-15	-3	/	/	/	/
CC1=Nc2ccccc2/C1=C/c1nc(-c2ccc(C)s2)oc1O	-5	1	-27	1	-3	/	/
CC(=O)Nc1c(S(=O)(=O)c2ccccc2)c2nc3ccccc3nc2n1Cc1ccccc1	3	7	-4	0	-1	/	/
Cc1ccc(C2C(C(N)=S)=C(N)OC3=C2C(=O)CC(C)(C)C3)cc1 (stereo not drawn)	-1	4	-1	0	26*	-1	65*
Cc1nc(OCc2ccccc2)c2ccccc2n1	8	3	-5	0	0	/	/
O=S(=O)(Nc1cc2nc3ccccc3nc2n1Cc1ccccc1)c1ccc(Cl)cc1	3	49	-31	-7	33*	5	1
S=C(c1ccc(-c2cccc(Cl)c2)o1)N1CCCCC1	-48	-38	-149	3	30*	17	11
O=C(C1=C(O)C(=O)N(CCN2CCOCC2)C1c1cccnc1)c1cc2ccccc2o1 (stereo not drawn)	0	8	-2	/	32*	5	4
